From ChEMBL document CHEMBL1129331, “Synthesis and physicochemical, biological, and pharmacological properties of new bile acids amidated with cyclic amino acids” (J Med Chem, 1996) come the findings set out here.

Data set [1] in a line: Critical micellar pH of the compound. was determined. In outline:
(§1)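 20 mL of 50 mM bile salt solution titrated with 0.1 M HCl. CMpH is taken as the pH at which precipitate of the protonated form is first seen by turbidity at 500 nm. Confirmed by back-titration with 0.1 M NaOH until the suspension clears.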

Data set [2] in a line: Acidity constant of the compound. was determined. The data set is classed as ADME.
Data set [3] is described as follows: Relative lipophilicity was determined. The settings on record: C-18 reverse phase HPLC. It counts as physicochemical. In outline: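 C-18 reverse-phase HPLC run isocratically at 0.9 mL/min. Mobile phase 65% (v/v) aqueous methanol with 2 mM ammonium acetate, pH 7, so that all bile acids are fully ionized.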
Data set [4] is described as follows: Critical Micellar concentration of the compound. was determined. It counts as ADME. Summed up: (§2)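 Measured in water from surface tension, using the maximum bubble-pressure method.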
The nature of data set [5]: (§3) Partition coefficient (logP). The settings on record: octanol/water. The data set is classed as physicochemical. Summed up:
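Octanol/water partition coefficient of the protonated species, calculated rather than measured.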

A short description of data set [6]: Water solubility of the compound. was determined. The data set is classed as ADME. The settings on record: read-out: S. Summed up:
(§4)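 Protonated form; measured on saturated solutions at pH 1.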

Data set [7] can be described thus: (§5) The compound was incubated with cholylglycine hydrolase and tested for determining the stability towards C-24 Deamination. The data set is classed as ADME.
The test system of data set [8] is Rattus norvegicus. The data set is described as follows: Maximum biliary secretion rate of TCDCA after iv confusion in Bile fistula rats. It counts as ADME, organism-based. The settings on record: in vivo.
The subject of data set [9] is Rattus norvegicus. The data set is described as follows: Maximum biliary secretion rate of bile acids after iv confusion in Bile fistula rats. It counts as ADME, organism-based. The settings on record: in vivo.
Data set [10] relates to Rattus norvegicus. The data set can be described thus: Secretion of Bile acids in Bile Fistula rats after the iv administration of compound, expressed as the residual secretion rate. It counts as ADME, organism-based. The settings on record: in vivo. In outline:
(§6)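 Male Sprague-Dawley rats (300-330 g), urethane-anesthetized, bile duct cannulated. After 1 h baseline, sodium salt infused via femoral vein at 10 μmol/min/kg for 1 h; bile collected at 15-min intervals for 3 h. Flow measured gravimetrically; bile acids, cholesterol and phospholipid measured enzymatically. Smax and Tmax read from secretion-time plots; Rs is the rate at hour 3. Mean ± SD, n=6.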

Data set [11] relates to Rattus norvegicus. The data set can be described thus: Secretion of Bile in Bile Fistula rats after the iv administration of compound, expressed as the residual secretion rate. The data set is classed as ADME, organism-based. The settings on record: in vivo. Summed up:
(§7)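 Anaesthetised (ethyl carbamate) male Sprague-Dawley rats, 300-330 g, bile duct cannulated; after 1 h baseline, bile acid sodium salts infused via femoral vein at 10 μmol/min/kg for 1 h. Bile collected 3 h at 15 min intervals; flow gravimetric; BA, cholesterol, phospholipid by enzymatic assays. Smax, Tmax from secretion-vs-time plots; Rs = rate at third hour. n=6, mean ± SD.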

Data set [12] has as its system Rattus norvegicus. The data set can be described thus: Secretion of cholesterol in Bile Fistula rats after the iv administration of compound, expressed as the maximum secretion rate i. The settings on record: in vivo. It counts as ADME, organism-based. Summed up: as §6
For data set [13], the system named is Rattus norvegicus. The data set can be described thus: Secretion of phospholipid in Bile Fistula rats after the iv administration of compound, expressed as the maximum secretion rate. It counts as ADME, organism-based. The settings on record: in vivo. In outline: as §7
Data set [14] has as its system Rattus norvegicus. The data set is described as follows: Secretion of phospholipid in Bile Fistula rats after the iv administration of compound, expressed as the residual secretion rate. The settings on record: in vivo. It counts as ADME, organism-based. Summed up: as §7
The subject of data set [15] is Rattus norvegicus. The data set can be described thus: Lactate dehydrogenase in Bile Fistula rats after iv coinfusion of TCDCA and compound. It counts as ADME, organism-based. The settings on record: in vivo. Summed up:
(§8)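 Bile fistula Sprague-Dawley rats (200-250 g). TCDCA and test bile acid given as sodium salts, coinfused via jugular vein, each at 8 μmol/min/kg for 1 h. Bile collected at 30-min intervals for 3 h. Calcium, ALP and LDH in bile measured enzymatically; bile acid composition by HPLC (65% methanol, 15 mM ammonium acetate, pH 5.4). Mean ± SD.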

Data set [16] deals with Rattus norvegicus. The data set is described as follows: Alkaline phosphatase in Bile Fistula rats after iv coinfusion of TCDCA and compound. The data set is classed as ADME, organism-based. The settings on record: in vivo. Summed up:
as §8

The nature of data set [17]: Critical micellar pH was determined. In outline:
as §1

Data set [18] concerns Rattus norvegicus. The data set is described as follows: Secretion of Bile acids in Bile Fistula rats after the iv administration of compound, expressed as the maximum secretion rate. The data set is classed as ADME, organism-based. The settings on record: in vivo. In outline:
as §7

Data set [19] is described as follows: as §3. The data set is classed as physicochemical. The settings on record: octanol/water. The source holds these as a separate data set.
Data set [20] concerns Rattus norvegicus. The data set is described as follows: Secretion of cholesterol in Bile Fistula rats after the iv administration of compound, expressed as the residual secretion rate. The settings on record: in vivo. It counts as ADME, organism-based. Summed up: as §6
The test system of data set [21] is Rattus norvegicus. The data set is described as follows: Calcium output in Bile Fistula rats after iv coinfusion of TCDCA and compound. The settings on record: in vivo. The data set is classed as ADME, organism-based. In outline: as §8
Data set [22] is described as follows: (§9) The compound was incubated with human stools and tested for determining the stability towards 7-dehydroxylation. The data set is classed as ADME, organism-based. In outline:
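Homogenised fresh human stool (500 mg) in 5 mL chopped meat-glucose medium with bile acid at 0.05 mM final, incubated at 37 °C; stopped with 30% KOH at 0, 4, 8, 16, 20, 24 and 72 h. Supernatant extracted on C-18 solid phase, analysed by TLC and HPLC (aqueous methanol 75%, 15 mM ammonium acetate, apparent pH 5.4).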

The subject of data set [23] is Rattus norvegicus. The data set can be described thus: Bile flow in Bile Fistula rats after iv coinfusion of TCDCA and compound. The data set is classed as ADME, organism-based. The settings on record: in vivo. Summed up:
as §8

The test system of data set [24] is Rattus norvegicus. The data set is described as follows: Secretion of Bile in Bile Fistula rats after the iv administration of compound, expressed as the maximum secretion rate. It counts as ADME, organism-based. The settings on record: in vivo. Summed up: as §6
Data set [25] is described as follows: Water solubility was determined. The data set is classed as ADME. The settings on record: read-out: WS. In outline: as §4
Data set [26] is described as follows: as §9. It counts as ADME, organism-based. In outline: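 Homogenized fresh human stool (500 mg) in 5 mL chopped meat-glucose medium; bile acid added at 0.05 mM final; 37 °C. Sampled at 0–72 h and stopped with 30% KOH. Bile acids recovered by C-18 solid-phase extraction, then analyzed by TLC and by HPLC with 75% methanol/15 mM ammonium acetate, pH 5.4.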
The source holds these as a separate data set.

For a further data set, the system named is cholylglycine hydrolase. The data set is described as §5. It counts as ADME. The settings on record: cholylglycine hydrolase.
The test system of data set [27] is Rattus norvegicus. The data set is described as follows: Secretion of cholesterol in Bile Fistula rats after the iv administration of compound, expressed as the maximum secretion rate. The data set is classed as ADME, organism-based. The settings on record: in vivo. In outline:
as §7

The nature of data set [28]: Acidity constant was determined. It counts as ADME.
For data set [29], the system named is Rattus norvegicus. The data set is described as follows: Maximum biliary secretion rate of bile acids after iv coinfusion in Bile fistula rats. The data set is classed as ADME, organism-based. The settings on record: in vivo. In outline: as §8
For data set [30], the system named is Rattus norvegicus. The data set can be described thus: Maximum biliary secretion rate of TCDCA after iv coinfusion in Bile fistula rats. It counts as ADME, organism-based. The settings on record: in vivo. In outline: as §8
Data set [31] is described as follows: Critical Micellar concentration was determined. The data set is classed as ADME. Summed up: as §2

Molecules are shown by their SMILES. ≈ marks a conversion by molar mass, not a printed value.

Regarding `C[C@H](CCC(=O)O)[C@H]1CC[C@H]2[C@@H]3C[C@H](O)[C@@H]4C[C@H](O)CC[C@]4(C)[C@H]3CC[C@]12C` [HYODEOXYCHOLIC_ACID], in [1], the CMpH was 8.1. Besides, the pKa in data set [2] was 5. In data set [3], the rK is on record as 0.89. Besides, the CMC in [4] was 14 mM. The logP in [5] worked out at 4.27. Besides, the solubility in data set [6] was 15 µM (≈ 5.89 µg/mL).
Regarding `C[C@H](CCC(=O)NCCS(=O)(=O)O)[C@H]1CC[C@H]2[C@@H]3C[C@H](O)C4C[C@H](O)CC[C@]4(C)[C@H]3CC[C@]12C` (stereo in doubt; form 1), the T1/2 in data set [7] was 4 h.
On to `C[C@H](CCC(=O)O)[C@H]1CC[C@H]2[C@@H]3[C@@H](O)C[C@@H]4C[C@H](O)CC[C@]4(C)[C@H]3CC[C@]12C` [URSODIOL], for which the Smax in the data set with Rattus norvegicus [8] is 1.56 µM/min/kg; in the data set on Rattus norvegicus [9], 1.72 µM/min/kg; in the data set with Rattus norvegicus [12], 55 nM/min/kg; in the data set with Rattus norvegicus [13], 0.00026 µM/min/g; in the data set with Rattus norvegicus [18], 0.0042 µM/min/g; with Rattus norvegicus [21] it was 0.00018 µM/min/g. For the same compound, the Smax is 4.32 mL/h/kg in the data set with Rattus norvegicus [23] and 6.96 mL/h/kg with Rattus norvegicus [24]. The Rs in the data set with Rattus norvegicus [10] was 0.0008 µM/min/g; in the data set on Rattus norvegicus [11], 2.82 mL/h/kg; in the data set on Rattus norvegicus [14] it was 0.00012 µM/min/g; with Rattus norvegicus [20], 24 nM/min/kg. Besides, the “[LDH]max” value with Rattus norvegicus [15] is listed as 115 UI l-1. In [3], this compound displayed a rK of 1. In addition, the CMC in data set [4] turned out to be 26 mM. The [ALP]max with Rattus norvegicus [16] came to 217 IU/L. This compound also came in with a CMpH in data set [17] of 8.4. The logP in [19] came to 5.69. Besides, the half-life in data set [22] was 2 h. The solubility in data set [25] is 8 µM (≈ 3.14 µg/mL).
In the case of `CC(CCC(=O)NCC(=O)O)C1CC[C@H]2[C@@H]3[C@H](O)CC4C[C@H](O)CCC4(C)[C@H]3CCC12C` (some centres undefined), the Rs with Rattus norvegicus [10] worked out at 0.8 µM/min/kg; in the data set with Rattus norvegicus [11] it was 2.7 mL/h/kg; in the data set with Rattus norvegicus [14], 0.1 µM/min/kg; in the data set on Rattus norvegicus [20], 18 nM/min/kg. For the same compound, the Smax in the data set with Rattus norvegicus [13] amounted to 0.23 µM/min/kg; with Rattus norvegicus [27] it was 51 nM/min/kg; with Rattus norvegicus [18], 6.1 µM/min/kg; in the data set on Rattus norvegicus [21], 0.22 µM/min/kg; with Rattus norvegicus [23], 3.78 mL/h/kg; in the data set with Rattus norvegicus [29] it was 3.33 µM/min/kg. Also, the Smax in the data set with Rattus norvegicus [30] came out at 3.13 µM/min/kg; in the data set with Rattus norvegicus [24], 4.62 mL/h/kg. The half-life was 2 h in data set [26] and 4 h in the data set with cholylglycine hydrolase. Besides, the “[LDH]max” value in the data set on Rattus norvegicus [15] is recorded as 37 UI l-1. For the same compound, the rK in data set [3] is 0.85. In the data set with Rattus norvegicus [16], this compound yielded a [ALP]max of 150 IU/L. The compound further came in with a CMpH in [17] of 7.1. In data set [5], this compound had a logP of 3.53. This compound also registered a pKa in data set [28] of 3.9. For the same compound, the CMC in [31] is reported as 12 mM. Also, the solubility in data set [25] was 8 µM (≈ 3.6 µg/mL).

Usually pKa stands for the pH at which an ionisable group is half protonated. Higher therefore signals a group that holds its proton tightly. In general, logP refers to the decadic logarithm of the partition coefficient of the neutral form, usually between octanol and water. Read a low logP as lower lipophilicity. In general, half-life refers to how long it takes for the measured level to halve. Read a high half-life as slow loss.
